Values belong to the compound of their own block, whether it stands above or below them.
How the values were obtained:
[1] = Lipophilicity, log P of the compound at pH 7.5 by reversed phase HPLC analysis; format: physicochemical; details: buffer
Procedure, shortened: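 Retention times were set relative to catechol and calibrated against standards of known log P using a polynomial log P vs log RRT curve. Injections were done in triplicate and averaged.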

Translocator protein = Translocator protein (Rattus norvegicus, UniProt P16257); test: Displacement of [3H]-PK 11195 from TSPO in rat C6 cell lysates after 2 hrs by scintillation counting analysis; format: cell-free
Procedure, shortened: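 Rat C6 glioma cells washed in PBS and freeze-thawed three times in HEPES/mannitol/sucrose lysis buffer with protease inhibitors and MgCl2, pH 7.4 (lysate 0.5 mg/mL). Reaction stopped by filtration onto PEI-presoaked filters, then scintillation counting.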

[2] = Drug metabolism in Wistar rat plasma at 130 to 200 MBq, iv after 12 mins by radio-HPLC analysis; format: ADME, organism-based; details: read-out: Drug metabolism
Liver [3] = test: Drug uptake in Wistar rat liver at 1.0 to 1.5 mCi after 90 mins by NaI well counting analysis in presence of 2-(5,7-diethyl-2-(4-(2-fluoroethoxy)phenyl)pyrazolo[1,5-a]-pyrimidin-3-yl)-N,N-diethylacetamide; format: ADME, tissue-based; details: in vivo, 1.5 h
Procedure, shortened: (§1)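 Rats received 1.0–1.5 mCi radiotracer. Unlabelled analog (10 mg/kg) was injected 30 min after tracer as a displacement challenge. Tissues taken and counted in a NaI well counter. %ID/g derived from sample weight and radioactivity.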

Brain [4] = test: Biodistribution in Wistar rat brain at 1.0 to 1.5 mCi after 60 mins by NaI well counting analysis; format: ADME, organism-based; details: in vivo, 1 h
Procedure, shortened: (§2)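 Radiotracer given to rats; 14 tissues plus urine taken 60 min after a 1.0–1.5 mCi injection. Each sample weighed and its radioactivity counted in a NaI well counter. %ID/g derived from weight and radioactivity.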

[5] = Drug uptake in iv dosed C6 cells bearing Wistar rat tongue after 90 mins by PET imaging analysis; format: ADME, organism-based; details: in vivo, 1.5 h
Procedure, shortened: (§3)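 Male Wistar rats stereotactically inoculated in the right hemisphere with 1.0×10^5 C6 glioma cells two weeks before imaging, with venous and arterial catheters placed. Tumors confirmed by 4.7-T MRI. PET/CT followed within 24 h, with tracer given via jugular catheter during the scan.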

[6] = Drug excretion in Wistar rat urine at 1.0 to 1.5 mCi after 90 mins by NaI well counting analysis in presence of 2-(5,7-diethyl-2-(4-(2-fluoroethoxy)phenyl)pyrazolo[1,5-a]-pyrimidin-3-yl)-N,N-diethylacetamide; format: ADME, tissue-based; details: in vivo, 1.5 h; procedure, shortened: as §1
Spleen [7] = test: Biodistribution in Wistar rat spleen at 1.0 to 1.5 mCi after 60 mins by NaI well counting analysis; format: ADME, organism-based; details: in vivo, 1 h; procedure, shortened: as §2
Colon = test: Biodistribution in Wistar rat colon at 1.0 to 1.5 mCi after 60 mins by NaI well counting analysis; format: ADME, organism-based; details: in vivo, 1 h; procedure, shortened: as §2
Heart [8] = test: Biodistribution in Wistar rat heart at 1.0 to 1.5 mCi after 60 mins by NaI well counting analysis; format: ADME, organism-based; details: in vivo, 1 h; procedure, shortened: as §2
Brain [9] = test: Drug uptake in iv dosed C6 cells bearing Wistar rat brain after 90 mins by PET imaging analysis; format: ADME, organism-based; details: in vivo, 1.5 h; procedure, shortened: as §3
Rattus norvegicus [10] = species on record: Rattus norvegicus; test: Biodistribution in Wistar rat stomach at 1.0 to 1.5 mCi after 60 mins by NaI well counting analysis; format: ADME, organism-based; details: in vivo, 1 h; procedure, shortened: as §2
Spleen [11] = test: Drug uptake in Wistar rat spleen at 1.0 to 1.5 mCi after 90 mins by NaI well counting analysis in presence of 2-(5,7-diethyl-2-(4-(2-fluoroethoxy)phenyl)pyrazolo[1,5-a]-pyrimidin-3-yl)-N,N-diethylacetamide; format: ADME, tissue-based; details: in vivo, 1.5 h; procedure, shortened: as §1
Rattus norvegicus [12] = species on record: Rattus norvegicus; test: Biodistribution in Wistar rat whole blood at 1.0 to 1.5 mCi after 60 mins by NaI well counting analysis; format: ADME, organism-based; details: in vivo, 1 h; procedure, shortened: as §2
Liver [13] = test: Biodistribution in Wistar rat liver at 1.0 to 1.5 mCi after 60 mins by NaI well counting analysis; format: ADME, organism-based; details: in vivo, 1 h; procedure, shortened: as §2
Muscle tissue = test: Drug uptake in Wistar rat muscle at 1.0 to 1.5 mCi after 90 mins by NaI well counting analysis in presence of 2-(5,7-diethyl-2-(4-(2-fluoroethoxy)phenyl)pyrazolo[1,5-a]-pyrimidin-3-yl)-N,N-diethylacetamide; format: ADME, tissue-based; details: in vivo, 1.5 h; procedure, shortened: as §1
Rattus norvegicus [14] = species on record: Rattus norvegicus; test: Stability in C6 cells bearing Wistar rat plasma at 1.5 mCi after 90 mins by radio-HPLC analysis; format: ADME, organism-based; details: c6, 1.5 h
Procedure, shortened: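 Arterial blood (200 μL) drawn at 2, 12, 30, 60 and 90 min after 1.5 mCi radiotracer. Plasma extracted with acetonitrile/water 7/1 and centrifuged. Supernatant run on reversed-phase radio-HPLC with 0.1 M ammonium acetate pH 10/acetonitrile (30/70).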

Harderian gland = test: Drug uptake in iv dosed C6 cells bearing Wistar rat harderian glands after 90 mins by PET imaging analysis; format: ADME, organism-based; details: in vivo, 1.5 h; procedure, shortened: as §3
[15] = Ratio of total distribution volume in C6 cells bearing Wistar rat tumor to total distribution volume in C6 cells bearing Wistar rat brain; format: ADME, cell-based
Lung [16] = test: Drug uptake in Wistar rat lung at 1.0 to 1.5 mCi after 90 mins by NaI well counting analysis in presence of 2-(5,7-diethyl-2-(4-(2-fluoroethoxy)phenyl)pyrazolo[1,5-a]-pyrimidin-3-yl)-N,N-diethylacetamide; format: ADME, tissue-based; details: in vivo, 1.5 h; procedure, shortened: as §1
Testes = test: Biodistribution in Wistar rat testes at 1.0 to 1.5 mCi after 60 mins by NaI well counting analysis; format: ADME, organism-based, Testis; details: in vivo, 1 h; procedure, shortened: as §2
Heart [17] = test: Drug uptake in Wistar rat heart at 1.0 to 1.5 mCi after 90 mins by NaI well counting analysis in presence of 2-(5,7-diethyl-2-(4-(2-fluoroethoxy)phenyl)pyrazolo[1,5-a]-pyrimidin-3-yl)-N,N-diethylacetamide; format: ADME, tissue-based; details: in vivo, 1.5 h; procedure, shortened: as §1
[18] = Drug uptake in iv dosed C6 cells bearing Wistar rat olfactory epithelium after 90 mins by PET imaging analysis; format: ADME, organism-based; details: in vivo, 1.5 h; procedure, shortened: as §3
Kidney [19] = test: Drug uptake in Wistar rat kidney at 1.0 to 1.5 mCi after 90 mins by NaI well counting analysis in presence of 2-(5,7-diethyl-2-(4-(2-fluoroethoxy)phenyl)pyrazolo[1,5-a]-pyrimidin-3-yl)-N,N-diethylacetamide; format: ADME, tissue-based; details: in vivo, 1.5 h; procedure, shortened: as §1
Rattus norvegicus [20] = species on record: Rattus norvegicus; test: Biodistribution in Wistar rat skeletal muscle at 1.0 to 1.5 mCi after 60 mins by NaI well counting analysis; format: ADME, organism-based, Muscle tissue; details: in vivo, 1 h; procedure, shortened: as §2
Rattus norvegicus [21] = species on record: Rattus norvegicus; test: Biodistribution in Wistar rat small bowel at 1.0 to 1.5 mCi after 60 mins by NaI well counting analysis; format: ADME, organism-based, Small intestine; details: in vivo, 1 h; procedure, shortened: as §2
[22] = Drug uptake in iv dosed C6 cells bearing Wistar rat tumor after 90 mins by PET imaging analysis; format: ADME, organism-based, Neoplasm; details: in vivo, 1.5 h; procedure, shortened: as §3
Rattus norvegicus [23] = species on record: Rattus norvegicus; test: Biodistribution in Wistar rat skull at 1.0 to 1.5 mCi after 60 mins by NaI well counting analysis; format: ADME, organism-based; details: in vivo, 1 h; procedure, shortened: as §2
Lung [24] = test: Biodistribution in Wistar rat lung at 1.0 to 1.5 mCi after 60 mins by NaI well counting analysis; format: ADME, organism-based; details: in vivo, 1 h; procedure, shortened: as §2
Kidney [25] = test: Biodistribution in Wistar rat kidney at 1.0 to 1.5 mCi after 60 mins by NaI well counting analysis; format: ADME, organism-based; details: in vivo, 1 h; procedure, shortened: as §2
[26] = Displacement of [3H]-flunitrazepam from CBR in Wistar rat cerebral cortex membranes after 2 hrs by scintillation counting analysis; format: cell membranes, Membrane
Procedure, shortened: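 Male Wistar rat cerebral cortex homogenized in ice-cold PBS pH 7.4 (5.0 mg/mL protein). Incubated with 0.6 nM [3H]flunitrazepam (final) and ligand at 10⁻⁵ to 10⁻⁷ M for 2 h at 25 °C. Reaction stopped by filtration onto PEI-presoaked filters, then scintillation counting of bound activity.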

Translocator protein, sequence (P16257 whole entry, looked up): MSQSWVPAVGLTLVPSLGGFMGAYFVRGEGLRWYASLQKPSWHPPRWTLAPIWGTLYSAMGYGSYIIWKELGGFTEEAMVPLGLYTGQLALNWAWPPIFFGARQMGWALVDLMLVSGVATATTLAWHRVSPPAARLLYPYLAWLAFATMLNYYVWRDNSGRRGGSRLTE

- logP [1]: 2.07
- Ki (Translocator protein): 252 nM
SMILES: CCN(CC)C(=O)Cc1c(-c2ccc(OCCF)cc2)nn2c(C)c(CC(C)=O)c(C)nc12

- logP [1]: 2.57
- Ki (Translocator protein): 201 nM
SMILES: CCN(CC)C(=O)Cc1c(-c2ccc(OC)cc2)nn2c(C)c(CC(C)=O)c(C)nc12

- metabolised at 0.2 h [2]: 30%
SMILES: CCN(CC)C(=O)Cc1c(-c2ccc(OCC[18F])cc2)nn2c(C)cc(C)nc12 [DPA-714 F-18]

- Drug uptake (Liver [3]): Active
- Drug uptake (Brain [4]): Active
- Drug uptake [5]: Active
- Drug excretion [6]: Active
- Drug uptake (Spleen [7]): Active
- Drug uptake (Colon): Active
- Drug uptake (Heart [8]): Active
- Drug uptake (Brain [9]): Active
- Drug uptake (Rattus norvegicus [10]): Active
- Drug uptake (Spleen [11]): Not Active
- Ct (Rattus norvegicus [12]): Not Active
- Drug uptake (Liver [13]): Active
- Drug uptake (Muscle tissue): Active
- Stability (Rattus norvegicus [14]): Stable
- Drug uptake (Harderian gland): Active
- Ratio [15]: 6
- Drug uptake (Lung [16]): Not Active
- Drug uptake (Testes): Active
- Drug uptake (Heart [17]): Not Active
- Drug uptake [18]: Active
- Drug uptake (Kidney [19]): Not Active
- Drug uptake (Rattus norvegicus [20]): Active
- Drug uptake (Rattus norvegicus [21]): Active
- Drug uptake [22]: Active
- Drug uptake (Rattus norvegicus [23]): Active
- Drug uptake (Lung [24]): Active
- Drug uptake (Kidney [25]): Active
SMILES: CCc1cc(CC)n2nc(-c3ccc(OCC[18F])cc3)c(CC(=O)N(CC)CC)c2n1

- logP [1]: 2.78
- Ki (Translocator protein): 157 nM
SMILES: CCc1c(C)nc2c(CC(=O)N(CC)CC)c(-c3ccc(OC)cc3)nn2c1C

SMILES: CCN(CC)C(=O)Cc1c(-c2ccc(OC)cc2)nn2c(C(C)C)cc(C(C)C)nc12
- logP [1]: 2.98
- Ki (Translocator protein): > 500 nM

- logP [1]: 2.84
- Ki (Translocator protein): 0.18 nM
SMILES: CCc1cc(CC)n2nc(-c3ccc(OC)cc3)c(CC(=O)N(CC)CC)c2n1

- logP [1]: 2.47
- Ki (Translocator protein): 83 nM
SMILES: CCN(CC)C(=O)Cc1c(-c2ccc(OCCF)cc2)nn2c(C)c(C)c(C)nc12

- logP [1]: 2.45
- Ki (Translocator protein): 93.7 nM
SMILES: CCN(CC)C(=O)Cc1c(-c2ccc(OC)cc2)nn2c(C)c(C)c(C)nc12

- logP [1]: 2.4
SMILES: CCN(CC)C(=O)Cc1c(-c2ccc(OC)cc2)nn2c(C)cc(C)nc12

SMILES: CCN(CC)C(=O)Cc1c(-c2ccc(OCCF)cc2)nn2c(C(C)C)cc(C(C)C)nc12
- logP [1]: 2.73
- Ki (Translocator protein): > 500 nM

- logP [1]: 2.55
- Ki (Translocator protein): 67.9 nM
SMILES: CCN(CC)C(=O)Cc1c(-c2ccc(OCCF)cc2)nn2c(C)c(Cl)c(C)nc12

- logP [1]: 2.53
- Ki (Translocator protein): 277 nM
SMILES: CCc1c(C)nc2c(CC(=O)N(CC)CC)c(-c3ccc(OCCF)cc3)nn2c1C

- logP [1]: 2.12
SMILES: CCN(CC)C(=O)Cc1c(-c2ccc(OCCF)cc2)nn2c(C)cc(C)nc12 [DPA-714]

- logP [1]: 2.99
- Ki (Translocator protein): 55.4 nM
SMILES: CCN(CC)C(=O)Cc1c(-c2ccc(OC)cc2)nn2c(C)c(Cl)c(C)nc12

SMILES: CCc1cc(CC)n2nc(-c3ccc(OCCF)cc3)c(CC(=O)N(CC)CC)c2n1
- Ki [26]: > 10 µM
- logP [1]: 2.5
- Ki (Translocator protein): 0.27 nM

From ChEMBL document CHEMBL2331516, “Synthesis and structure-activity relationships of 5,6,7-substituted pyrazolopyrimidines: discovery of a novel TSPO PET ligand for cancer imaging” (J Med Chem, 2013)
